Columns and labels:
[1] = target: T1, Purine nucleoside phosphorylase (Homo sapiens, UniProt P00491); assay: Competitive inhibition of PNP in human Jurkat cells using MSEG as substrate by Dixon-plot analysis; type: cell-based
T1 sequence (P00491 whole entry): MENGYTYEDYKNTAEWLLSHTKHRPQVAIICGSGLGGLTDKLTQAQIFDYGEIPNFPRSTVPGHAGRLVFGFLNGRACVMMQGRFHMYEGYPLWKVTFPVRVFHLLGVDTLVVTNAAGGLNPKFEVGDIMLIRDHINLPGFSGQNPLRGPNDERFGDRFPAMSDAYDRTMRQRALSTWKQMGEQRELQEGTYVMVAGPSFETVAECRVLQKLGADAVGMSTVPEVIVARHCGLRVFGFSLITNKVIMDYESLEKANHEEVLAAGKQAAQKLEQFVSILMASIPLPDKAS

[2] = target: T1, Purine nucleoside phosphorylase; assay: Competitive inhibition of PNP in human MINO cells using MSEG as substrate by Dixon-plot analysis; type: cell-based
[3] = target: T1, Purine nucleoside phosphorylase; assay: Competitive inhibition of PNP in human MC116 cells using MSEG as substrate by Dixon-plot analysis; type: cell-based
[4] = target: T1, Purine nucleoside phosphorylase; assay: Competitive inhibition of PNP in human AML cells obtained from patients using MSEG as substrate by Dixon-plot analysis; type: cell-based
[5] = target: T1, Purine nucleoside phosphorylase; assay: Competitive inhibition of PNP in human HBL2 tumor cells using MSEG as substrate by Dixon-plot analysis; type: cell-based
[6] = target: T1, Purine nucleoside phosphorylase; assay: Competitive inhibition of PNP in human CML cells obtained from patients using MSEG as substrate by Dixon-plot analysis; type: cell-based
[7] = target: T1, Purine nucleoside phosphorylase; assay: Competitive inhibition of PNP in human DoHH2 cells using MSEG as substrate by Dixon-plot analysis; type: cell-based
[8] = target: T1, Purine nucleoside phosphorylase; assay: Competitive inhibition of PNP in human RPMI8226 cells using MSEG as substrate by Dixon-plot analysis; type: cell-based, RPMI-8226
[9] = target: T1, Purine nucleoside phosphorylase; assay: Competitive inhibition of PNP in human K562 cells using MSEG as substrate by Dixon-plot analysis; type: cell-based
[10] = target: T1, Purine nucleoside phosphorylase; assay: Competitive inhibition of PNP in human HBL2 cells using MSEG as substrate by Dixon-plot analysis; type: cell-based
[11] = target: T1, Purine nucleoside phosphorylase; assay: Inhibition of human recombinant PNP using MSEG as substrate preincubated with inhibitor within 10 to 20 mins measured after 5 mins by HPLC analysis
Procedure, shortened: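 Recombinant human PNP (0.002 units) preincubated with inhibitor (0–250 nM) in 50 mM Tris pH 7.5 at 20 C for 0, 10 or 20 min. Then phosphate (final 500 µM) and MESG (final 20 µM) added; incubated 2 and 5 min at 25 C, aliquots quenched with HCl. MESG phosphorolysis measured by HPLC; activity expressed relative to no-inhibitor assays.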

[12] = target: T1, Purine nucleoside phosphorylase; assay: Competitive inhibition of PNP in human OPM2 cells using MSEG as substrate by Dixon-plot analysis; type: cell-based, OPM-2
[13] = target: T1, Purine nucleoside phosphorylase; assay: Competitive inhibition of human recombinant PNP using MSEG as substrate by Dixon-plot analysis
Procedure, shortened: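 Human recombinant PNP. Assay mix was 50 mM Tris pH 7.5 with MESG at 40 or 80, constant 500 phosphate and inhibitor 0–500 nM. Enzyme addition started phosphorolysis, read at 360 nm for 5–7 min from initial rates. Ki was taken from Dixon plots (1/v vs [I]) over three independent measurements.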

[14] = target: T1, Purine nucleoside phosphorylase; assay: Competitive inhibition of PNP in human PBMC using MSEG as substrate by Dixon-plot analysis
[15] = target: T1, Purine nucleoside phosphorylase; assay: Competitive inhibition of PNP in human SU-DHL-1 cells using MSEG as substrate by Dixon-plot analysis; type: cell-based

In the case of `Nc1nc2c(ncn2[C@@H]2CN(C(=O)P(=O)(O)O)C[C@@H]2O)c(=O)[nH]1`, the Ki [1] is reported as 10 nM, the Ki [2] is reported as 10 nM and the Ki [3] is reported as 11 nM. For the same compound, the Ki [4] was 12 nM, the Ki [5] was 24 nM and the Ki [6] was 14 nM. For the same compound, the Ki [7] was 6 nM, the Ki [8] was 20 nM and the Ki [9] was 10 nM. It also gave a Ki [10] of 16 nM, an IC50 [11] of 10 nM and a Ki [12] of 16 nM. The Ki [13] was 7 nM, the Ki [14] was 10 nM and the Ki [15] was 11 nM.
Compound `Nc1nc2c(ncn2[C@H]2CCN(C(=O)P(=O)(O)O)C2)c(=O)[nH]1` has a Ki [1] of 16 nM, a Ki [2] of 30 nM and a Ki [3] of 50 nM. For the same compound, the Ki [4] was 60 nM, the Ki [5] was 100 nM and the Ki [6] was 77 nM. It also gave a Ki [7] of 50 nM, a Ki [8] of 50 nM and a Ki [9] of 60 nM. It also gave a Ki [10] of 98 nM, a Ki [12] of 78 nM and a Ki [13] of 25 nM. For the same compound, the Ki [14] was 20 nM and the Ki [15] was 38 nM.

— ChEMBL document CHEMBL2021821, “N-phosphonocarbonylpyrrolidine derivatives of guanine: a new class of bi-substrate inhibitors of human purine nucleoside phosphorylase” (J Med Chem, 2012)
